Data from ChEMBL document CHEMBL1142063, “Synthesis of omeprazole analogues and evaluation of these as potential inhibitors of the multidrug efflux pump NorA of Staphylococcus aureus” (2007).

What was measured:
Staphylococcus aureus [1] = assay: Antibacterial activity against Staphylococcus aureus SA1199B overexpressing NorA at 5 ug by disk diffusion method; format: functional; conditions: read-out: IZ
Summary of the method: (§1)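 Agar diffusion on Mueller-Hinton agar (adjusted to 20 μg/ml Ca²⁺ and 10 μg/ml Mg²⁺), used plain or with the efflux inhibitor incorporated at the stated concentration. Disks were 5 μg for the fluoroquinolones and 30 μg for chloramphenicol. Plates were incubated overnight at 37°C, and inhibition zone diameters were measured. Values are means of at least three independent experiments.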

Staphylococcus aureus [2] = assay: Antibacterial activity against Staphylococcus aureus SA1199 at 5 ug by disk diffusion method; conditions: read-out: IZ
Staphylococcus aureus [3] = assay: Increase in 5 ug sparfloxacin antibacterial activity against Staphylococcus aureus SA1199B mutant overexpressing NorA at 16 ug/ml by disk diffusion method; format: functional; summary of the method: as §1
Staphylococcus aureus [4] = assay: Increase in 5 ug sparfloxacin antibacterial activity against Staphylococcus aureus SA1199B mutant overexpressing NorA at 64 ug/ml by disk diffusion method; format: functional; summary of the method: as §1
Staphylococcus aureus [5] = assay: Increase in 64 ug/ml Norfloxacin antibacterial activity against Staphylococcus aureus SA1199B mutant overexpressing NorA at 128 ug/ml by checker board method; format: functional
Staphylococcus aureus [6] = assay: Increase in 30 ug chloramphenicol antibacterial activity against Staphylococcus aureus SA1199B mutant overexpressing NorA at 16 ug/ml by disk diffusion method; format: functional; summary of the method: as §1
Staphylococcus aureus [7] = assay: Increase in 5 ug levofloxacin antibacterial activity against Staphylococcus aureus SA1199B mutant overexpressing NorA at 64 ug/ml by disk diffusion method; format: functional; summary of the method: as §1
Staphylococcus aureus [8] = assay: Increase in 5 ug ofloxacin antibacterial activity against Staphylococcus aureus SA1199B mutant overexpressing NorA at 64 ug/ml by disk diffusion method; format: functional; summary of the method: as §1
Staphylococcus aureus [9] = assay: Increase in 30 ug chloramphenicol antibacterial activity against Staphylococcus aureus SA1199B mutant overexpressing NorA at 32 ug/ml by disk diffusion method; format: functional; summary of the method: as §1
Staphylococcus aureus [10] = assay: Increase in 5 ug Norfloxacin antibacterial activity against Staphylococcus aureus SA1199B mutant overexpressing NorA at 32 ug/ml by disk diffusion method; format: functional; summary of the method: as §1
Staphylococcus aureus [11] = assay: Increase in 5 ug moxifloxacin antibacterial activity against Staphylococcus aureus SA1199B mutant overexpressing NorA at 128 ug/ml by disk diffusion method; format: functional; summary of the method: as §1
Staphylococcus aureus [12] = assay: Increase in 5 ug Norfloxacin antibacterial activity against Staphylococcus aureus SA1199B mutant overexpressing NorA at 128 ug/ml by disk diffusion method; format: functional; summary of the method: as §1
Staphylococcus aureus [13] = assay: Increase in 5 ug sparfloxacin antibacterial activity against Staphylococcus aureus SA1199B mutant overexpressing NorA at 32 ug/ml by disk diffusion method; format: functional; summary of the method: as §1
Staphylococcus aureus [14] = assay: Increase in 16 ug/ml Norfloxacin accumulation in wild type Staphylococcus aureus SA1199 at 128 ug/ml after 20 mins; format: functional
Summary of the method: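 Mid-exponential SA-1199 cells were washed and resuspended in 50 mM sodium phosphate, pH 7.0. They were exposed at time zero to norfloxacin at one-quarter MIC, alone or with EPI at 128 μg/ml. At 5–20 min, cells were spun through silicone-paraffin oil into orthophosphoric acid. Lysate norfloxacin was measured by C18 HPLC with fluorescence detection (ex 240, em 280 nm) and normalized to BCA protein (ng/mg). Triplicate experiments, mean reported.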

Staphylococcus aureus [15] = assay: Increase in 16 ug/ml Norfloxacin accumulation in Staphylococcus aureus SA1199B mutant overexpressing NorA at 128 ug/ml after 20 mins; format: functional
Summary of the method: (§2)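 SA-1199B was grown to mid-exponential phase in MH broth (4–5 h, 37°C, shaken), then washed and resuspended in 50 mM sodium phosphate, pH 7.0. Cells got norfloxacin at one-quarter MIC, alone or with inhibitor at 128 μg/ml. At 5–20 min, cells were spun through silicone-paraffin oil into orthophosphoric acid. Norfloxacin was measured by HPLC fluorescence (ex 240/[…]) as ng/mg BCA protein. Means of triplicate experiments.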

Staphylococcus aureus [16] = assay: Increase in 5 ug moxifloxacin antibacterial activity against Staphylococcus aureus SA1199B mutant overexpressing NorA at 32 ug/ml by disk diffusion method; format: functional; summary of the method: as §1
Staphylococcus aureus [17] = assay: Increase in 5 ug ciprofloxacin antibacterial activity against Staphylococcus aureus SA1199B mutant overexpressing NorA at 128 ug/ml by disk diffusion method; format: functional; summary of the method: as §1
Staphylococcus aureus [18] = assay: Increase in 30 ug chloramphenicol antibacterial activity against Staphylococcus aureus SA1199B mutant overexpressing NorA at 128 ug/ml by disk diffusion method; format: functional; summary of the method: as §1
Staphylococcus aureus [19] = assay: Increase in 5 ug levofloxacin antibacterial activity against Staphylococcus aureus SA1199B mutant overexpressing NorA at 128 ug/ml by disk diffusion method; format: functional; summary of the method: as §1
Staphylococcus aureus [20] = assay: Increase in 5 ug ofloxacin antibacterial activity against Staphylococcus aureus SA1199B mutant overexpressing NorA at 16 ug/ml by disk diffusion method; format: functional; summary of the method: as §1
Staphylococcus aureus [21] = assay: Increase in 5 ug levofloxacin antibacterial activity against Staphylococcus aureus SA1199B mutant overexpressing NorA at 32 ug/ml by disk diffusion method; format: functional; summary of the method: as §1
Staphylococcus aureus [22] = assay: Increase in 5 ug ofloxacin antibacterial activity against Staphylococcus aureus SA1199B mutant overexpressing NorA at 128 ug/ml by disk diffusion method; format: functional; summary of the method: as §1
Staphylococcus aureus [23] = assay: Increase in 5 ug moxifloxacin antibacterial activity against Staphylococcus aureus SA1199B mutant overexpressing NorA at 64 ug/ml by disk diffusion method; format: functional; summary of the method: as §1
Staphylococcus aureus [24] = assay: Increase in 5 ug Norfloxacin antibacterial activity against Staphylococcus aureus SA1199B mutant overexpressing NorA at 64 ug/ml by disk diffusion method; format: functional; summary of the method: as §1
Staphylococcus aureus [25] = assay: Increase in 5 ug Norfloxacin antibacterial activity against Staphylococcus aureus SA1199B mutant overexpressing NorA at 16 ug/ml by disk diffusion method; format: functional; summary of the method: as §1
Staphylococcus aureus [26] = assay: Increase in 5 ug moxifloxacin antibacterial activity against Staphylococcus aureus SA1199B mutant overexpressing NorA at 16 ug/ml by disk diffusion method; format: functional; summary of the method: as §1
Staphylococcus aureus [27] = assay: Increase in 5 ug ciprofloxacin antibacterial activity against Staphylococcus aureus SA1199B mutant overexpressing NorA at 16 ug/ml by disk diffusion method; format: functional; summary of the method: as §1
Staphylococcus aureus [28] = assay: Increase in 5 ug levofloxacin antibacterial activity against Staphylococcus aureus SA1199B mutant overexpressing NorA at 16 ug/ml by disk diffusion method; format: functional; summary of the method: as §1
Staphylococcus aureus [29] = assay: Increase in 5 ug ofloxacin antibacterial activity against Staphylococcus aureus SA1199B mutant overexpressing NorA at 32 ug/ml by disk diffusion method; format: functional; summary of the method: as §1
Staphylococcus aureus [30] = assay: Antibacterial activity against Staphylococcus aureus; format: functional
Summary of the method: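 Tube broth dilution MIC against SA-1199 and NorA-overproducing SA-1199B in Mueller-Hinton broth with 20 μg/ml Ca²⁺ and 10 μg/ml Mg²⁺. Inoculum was a 4–5 h 37°C culture diluted 1/10 (≈10⁶ CFU/ml). Compound range was 512 to 1 μg/ml, dissolved in DMSO (final ≤4%).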

Staphylococcus aureus [31] = assay: Increase in 5 ug sparfloxacin antibacterial activity against Staphylococcus aureus SA1199B mutant overexpressing NorA at 128 ug/ml by disk diffusion method; format: functional; summary of the method: as §1
Staphylococcus aureus [32] = assay: Increase in 30 ug chloramphenicol antibacterial activity against Staphylococcus aureus SA1199B mutant overexpressing NorA at 64 ug/ml by disk diffusion method; format: functional; summary of the method: as §1
Staphylococcus aureus [33] = assay: Increase in 16 ug/ml Norfloxacin accumulation in Staphylococcus aureus SA1199B mutant overexpressing NorA measured per milligram of cell protein at 128 ug/ml after 20 mins; format: functional, organism-based; summary of the method: as §2
Staphylococcus aureus [34] = assay: Increase in 2 ug/ml Norfloxacin antibacterial activity against wild type Staphylococcus aureus SA1199 at 128 ug/ml by checker board method; format: functional
Staphylococcus aureus [35] = assay: Increase in 5 ug ciprofloxacin antibacterial activity against Staphylococcus aureus SA1199B mutant overexpressing NorA at 32 ug/ml by disk diffusion method; format: functional; summary of the method: as §1
Staphylococcus aureus [36] = assay: Increase in 5 ug ciprofloxacin antibacterial activity against Staphylococcus aureus SA1199B mutant overexpressing NorA at 64 ug/ml by disk diffusion method; format: functional; summary of the method: as §1
Staphylococcus aureus [37] = assay: Increase in 16 ug/ml Norfloxacin accumulation in Staphylococcus aureus SA1199B mutant overexpressing NorA measured per mg of cell protein at 128 ug/ml after 5 mins; format: functional, organism-based; summary of the method: as §2

CCn1cc(C(=O)O)c(=O)c2cc(F)c(N3CCNCC3)cc21 [NORFLOXACIN]
zone of inhibition at 5 µg/disc (Staphylococcus aureus [1]): 27 mm

O=C(O)c1cn(C2CC2)c2cc(N3CCNCC3)c(F)cc2c1=O [CIPROFLOXACIN]
zone of inhibition at 5 µg/disc (Staphylococcus aureus [1]): 13 mm

C[C@@H]1CN(c2c(F)c(N)c3c(=O)c(C(=O)O)cn(C4CC4)c3c2F)C[C@H](C)N1 [SPARFLOXACIN]
zone of inhibition at 5 µg/disc (Staphylococcus aureus [2]): 30 mm

COC(=O)[C@H]1[C@H]2C[C@@H]3c4[nH]c5cc(OC)ccc5c4CCN3C[C@H]2C[C@@H](OC(=O)c2cc(OC)c(OC)c(OC)c2)[C@@H]1OC [RESERPINE]
inhibition zone (IZ) (Staphylococcus aureus [3]): 27 mm | inhibition zone (IZ) (Staphylococcus aureus [4]): 27 mm | MIC (Staphylococcus aureus [5]): 8 µg/mL | inhibition zone (IZ) (Staphylococcus aureus [6]): 24 mm | inhibition zone (IZ) (Staphylococcus aureus [7]): 24 mm | inhibition zone (IZ) (Staphylococcus aureus [8]): 20 mm | inhibition zone (IZ) (Staphylococcus aureus [9]): 24 mm | inhibition zone (IZ) (Staphylococcus aureus [10]): 12 mm | inhibition zone (IZ) (Staphylococcus aureus [11]): 28 mm | inhibition zone (IZ) (Staphylococcus aureus [12]): 13 mm | inhibition zone (IZ) (Staphylococcus aureus [13]): 27 mm | Activity (Staphylococcus aureus [14]): 10% | Activity (Staphylococcus aureus [15]): 40% | inhibition zone (IZ) (Staphylococcus aureus [16]): 28 mm | inhibition zone (IZ) (Staphylococcus aureus [17]): 22 mm | inhibition zone (IZ) (Staphylococcus aureus [18]): 25 mm | inhibition zone (IZ) (Staphylococcus aureus [19]): 24 mm | inhibition zone (IZ) (Staphylococcus aureus [20]): 19 mm | inhibition zone (IZ) (Staphylococcus aureus [21]): 24 mm | inhibition zone (IZ) (Staphylococcus aureus [22]): 21 mm | inhibition zone (IZ) (Staphylococcus aureus [23]): 28 mm | inhibition zone (IZ) (Staphylococcus aureus [24]): 12 mm | inhibition zone (IZ) (Staphylococcus aureus [25]): 9 mm | inhibition zone (IZ) (Staphylococcus aureus [26]): 28 mm | inhibition zone (IZ) (Staphylococcus aureus [27]): 16 mm | inhibition zone (IZ) (Staphylococcus aureus [28]): 22 mm | inhibition zone (IZ) (Staphylococcus aureus [29]): 19 mm | MIC (Staphylococcus aureus [30]): > 512 µg/mL | inhibition zone (IZ) (Staphylococcus aureus [31]): 28 mm | inhibition zone (IZ) (Staphylococcus aureus [32]): 25 mm | Drug uptake (Staphylococcus aureus [33]): 400 ng/mg | MIC (Staphylococcus aureus [34]): 1 µg/mL | inhibition zone (IZ) (Staphylococcus aureus [35]): 18 mm | inhibition zone (IZ) (Staphylococcus aureus [36]): 20 mm | Drug uptake (Staphylococcus aureus [37]): 270 ng/mg

COc1c(N2C[C@@H]3CCCN[C@@H]3C2)c(F)cc2c(=O)c(C(=O)O)cn(C3CC3)c12 [MOXIFLOXACIN]
zone of inhibition at 5 µg/disc (Staphylococcus aureus [1]): 27 mm

COc1ccc2c(c1)nc(C[S+]([O-])c1nc3ccccc3[nH]1)c1cccn12 (stereo not drawn)
MIC (Staphylococcus aureus [5]): 8 µg/mL | inhibition zone (IZ) (Staphylococcus aureus [11]): 28 mm | inhibition zone (IZ) (Staphylococcus aureus [12]): 13 mm | Activity (Staphylococcus aureus [14]): 10% | Activity (Staphylococcus aureus [15]): 40% | inhibition zone (IZ) (Staphylococcus aureus [17]): 22 mm | inhibition zone (IZ) (Staphylococcus aureus [18]): 26 mm | inhibition zone (IZ) (Staphylococcus aureus [19]): 24 mm | inhibition zone (IZ) (Staphylococcus aureus [22]): 25 mm | MIC (Staphylococcus aureus [30]): > 512 µg/mL | inhibition zone (IZ) (Staphylococcus aureus [31]): 28 mm | Drug uptake (Staphylococcus aureus [33]): 400 ng/mg | MIC (Staphylococcus aureus [34]): 1 µg/mL | Drug uptake (Staphylococcus aureus [37]): 270 ng/mg
